C-LANA FP – blocks KSHV LANA C-terminal domain binding to DNA; MBP-C-LANA/FAM-LBS DNA binding, fluorescence polarization; inhibition, % at 9 µM; hit rate 0.078% among 340,000;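 active = highest replicate inhibition at or above 60% at 9 µM, even if other replicates fall short; inactive = all replicates below 60% inhibition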;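 also: 0% = neutral control wells and 100% = 4 µM acridine orange control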
A3A deaminase – human APOBEC3A DNA deaminase inhibition; inhibition, % at 20 µM; recombinant A3A, FAM/TAMRA ssDNA deamination fluorescence; hit rate 0.41% among 330,000;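 active = at least 40% inhibition at 20 µM here, with at most 30% in a related deaminase screen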;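 also: plate controls were A3A with DMSO for no effect and wells lacking A3A enzyme for full effect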
Target sequence (P31941 whole entry, looked up): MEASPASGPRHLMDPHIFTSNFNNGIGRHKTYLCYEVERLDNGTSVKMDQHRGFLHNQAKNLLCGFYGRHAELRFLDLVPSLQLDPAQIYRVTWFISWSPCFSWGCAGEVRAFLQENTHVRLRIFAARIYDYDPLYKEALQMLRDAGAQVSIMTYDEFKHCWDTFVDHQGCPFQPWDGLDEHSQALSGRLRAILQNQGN
A3G deaminase – inhibitors of human APOBEC3G DNA deaminase. Q9HC16. recombinant A3G, ssDNA deamination FAM/TAMRA fluorescence. inhibition, % at 20 µM. hit rate 0.28% among 330,000. AID 493012;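 active = inhibition of at least 40% at 20 µM, with no more than 30% in the related APOBEC3A deaminase screen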;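 also: plate controls were DMSO wells with A3G for no effect and wells lacking A3G enzyme for full effect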
CAL PDZ FP-1 – blocks peptide binding to human CAL PDZ domain. AID 504414. purified CAL PDZ, TMR-peptide fluorescence polarization, 1 h. Q9HD26. inhibition, % at 20 µM. hit rate 0.02% among 330,000;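 active = highest replicate inhibition of at least 40%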;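 also: plate controls were DMSO neutral control wells for no effect and unlabeled competitor peptide control wells for full effect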
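Material – purified CerCALP PDZ construct · Detection – FP readout, S and P plane fluorescence · Measure – percent inhibition from loss of millipolarization · Controls – unlabelled peptide for full inhibition, DMSO wells as neutral · Probe or stimulus – TMR-labelled reporter peptide T*-PRC34 bound in PDZ groove · Times – 1 h at RT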
CAL PDZ FP-2 – inhibitors of human CAL PDZ peptide binding; hit rate 0.92% among 300,000; AID 602252; purified CAL PDZ, TMR-peptide fluorescence polarization, 1 h; inhibition, % at 24.9 µM; Q9HD26;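 active = mean inhibition of at least 30% with at least half of replicates also reaching 30%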;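 also: 0% = DMSO neutral control and 100% = excess unlabeled competitor peptide PRC23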
Keap1 Nrf2 FP – disrupts human Keap1 binding to Nrf2 peptide; Q14145; Keap1 Kelch-Nrf2 peptide fluorescence polarization, 1536-well; inhibition, % at 9.4 µM; hit rate 0.15% among 340,000; AID 504523; in the data active = inhibition above about 12%;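 also: human Keap1 Kelch domain with fluorescein labeled Nrf2 9mer peptide probe; 0% = neutral control wells and 100% = peptide positive control; higher means more block of Keap1 binding to Nrf2 peptide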
APOBEC3G confirm – APOBEC3G (human) deaminase inhibition, confirmed; AID 493152; inhibition, % at 20 µM; hit rate 72% among 890; recombinant A3G ssDNA deaminase, UDG/FAM-TAMRA fluorescence; shares compounds with A3G deaminase;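 active = inhibition reaching a set limit in any replicate at 20 µM, the limit being 80% of the first screen's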
UDG A3G counter – counter-screen for APOBEC3G inhibitors: E. coli UDG. shares compounds with A3G deaminase. UDG counterscreen, FAM/TAMRA oligo fluorescence. inhibition, % at 20 µM. 710 tested, under 10 active;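 active = compounds giving 40% or more inhibition at 20 µM in any one of the three replicates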;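 also: plate controls were DMSO wells with UDG and oligo for no effect and DMSO wells lacking both for full effect; inhibitors lower the FAM signal released by uracil excision and alkaline cleavage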
Target sequence (P12295 whole entry, looked up): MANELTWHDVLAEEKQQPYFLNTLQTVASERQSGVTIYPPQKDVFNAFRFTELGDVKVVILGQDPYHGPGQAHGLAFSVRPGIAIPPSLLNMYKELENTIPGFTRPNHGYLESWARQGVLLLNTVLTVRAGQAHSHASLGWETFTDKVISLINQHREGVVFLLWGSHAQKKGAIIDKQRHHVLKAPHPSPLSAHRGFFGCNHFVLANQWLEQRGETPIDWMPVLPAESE
Starred values were filed as active, the others as inactive; x = not tested or not shown. This is a sample that favours compounds with a hit; in the whole collection about 1.7% have one here.

SMILES	C-LANA FP	A3A deaminase	A3G deaminase	CAL PDZ FP-1	CAL PDZ FP-2	Keap1 Nrf2 FP	APOBEC3G confirm	UDG A3G counter
O=S(=O)(c1ccc(Nc2ccc3c(c2)OCO3)nc1)N1CCOCC1	1	1	44*	1	-3	-2	0	x
COC(=O)CSc1nc(N)c2c3c(sc2n1)C(c1ccccc1)SC(c1ccccc1)C3 (centres undefined)	0	-1	43*	0	-5	-1	4	2
NC(=O)c1c(NC(=O)c2ccccc2C(=O)O)sc2c1CCCC2	0	-4	-8	-8	-5	2	x	x
Nc1ncnc2c1ncn2[C@@H]1O[C@H](CNC(=O)[C@@H]2C[C@H](F)CN2)[C@@H](O)[C@H]1O	0	7	6	-6	-6	-4	x	x
COc1cc(-c2n[nH]c(=S)n2-c2ccc(C)cc2)cc(OC)c1OC	0	-5	43*	-1	2	0	68*	-4
COCCn1nnnc1C(c1cccs1)N1CCN(c2cc(C)ccc2C)CC1 (centres undefined)	0	-5	-6	-3	-1	-4	x	x
CN(C)c1ccc(/C=N/Nc2cccc(C(=O)O)c2)cc1	0	2	47*	2	-4	-9	27	x
CSS(=O)(=O)c1cccc2cccnc12	0	1	78*	-1	x	-3	77*	0
Cc1cccc2cc(COC(=O)c3ccccn3)c(=O)[nH]c12	-2	-15	40*	-1	-1	-3	-1	-3
C[C@H](NC(=O)c1ccco1)C(=O)Nc1cc(S(=O)(=O)N2CCCC2)ccc1OCC(F)(F)F	1	-2	-4	-4	-4	-1	x	x
NNc1cc(C(=O)O)ccc1Cl	2	-3	40*	-1	-1	-3	20	-2
Cc1nn(-c2ccccc2)c(C)c1/C=N/n1c(-c2ccncc2)n[nH]c1=S	0	-4	42*	-2	-1	2	77*	1
CCOC(=O)CC(NC(=O)CCc1c(C)nc2ncnn2c1C)c1ccc(C)cc1 (centres undefined)	0	-5	-8	-1	-3	-3	x	x
Cc1cccc(-c2ccc3c(c2)C2CC3CCN2C(=O)OCc2ccccc2)c1 (centres undefined)	-1	x	x	0	-5	-3	x	x
O=c1c2c3c(sc2n2c(=S)[nH]nc2n1-c1ccccc1)CCC3	1	-11	53*	-1	x	-2	84*	-6
O=C(CN(CC(=O)N1CCOCC1)S(=O)(=O)c1ccc(Br)s1)N1CCOCC1	1	-1	46*	0	-3	3	58*	-2
CC1=C(C(=O)OCc2ccccc2)N2C(=O)[C@@H](NC(=O)COc3ccccc3)[C@H]2SC1	0	-7	-10	-1	0	-2	x	x
CC1(C)Cc2ccccc2C(NNC(=O)c2ccc(Br)o2)=N1	-1	-2	13	-2	1	-4	x	x
CC1CCC2(CC1)NC(=S)N(c1ccccc1)N2 (centres undefined)	1	0	61*	-1	-3	-5	23*	3
O=c1c2ccccc2n2c(=S)[nH]nc2n1-c1ccccc1	-1	-6	58*	-2	-1	0	69*	-2
Cc1cc(-c2csc(N)n2)c(C)n1CCC(C)C	0	6	40*	-2	-1	1	13	x
O=C(CCCSc1ccc(Cl)cc1)Nc1cc(S(=O)(=O)N2CCOCC2)ccc1O	0	-3	51*	-2	-7	-3	73*	1
Clc1ccccc1-c1nnc2sc(CCc3ccccc3)nn12	-2	2	63*	x	-8	-1	51*	-2
C=CCNC(=O)NC(=O)COC(=O)/C=C/c1cccc([N+](=O)[O-])c1	0	-2	-7	-1	1	3	x	x
Cc1cc(C)c(C#N)c(=N)o1	3	-2	58*	-1	4	2	90*	-2
